What was measured:
[1] = system: Bifunctional dihydrofolate reductase-thymidylate synthase (Plasmodium falciparum K1), P13922 [UNDEFINED MUTATION]; assay: Ratio of binding affinity for mutant (C59R+S108N+I164L) to that of wild type dihydrofolate reductase
How it was run: (§1)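 Each ratio is Ki for the mutant PfDHFR divided by Ki for wild-type PfDHFR. The recombinant enzymes were expressed in E. coli BL21(DE3)pLysS and purified on methotrexate-Sepharose. Ki was derived assuming inhibitors compete with substrate binding.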

[2] = biological target: Bifunctional dihydrofolate reductase-thymidylate synthase (Plasmodium falciparum K1, UniProt P13922); assay: Binding affinity towards wild-type dihydrofolate reductase of Plasmodium falciparum.
Chain of Bifunctional dihydrofolate reductase-thymidylate synthase (Plasmodium falciparum K1, UniProt P13922) (P13922 whole entry): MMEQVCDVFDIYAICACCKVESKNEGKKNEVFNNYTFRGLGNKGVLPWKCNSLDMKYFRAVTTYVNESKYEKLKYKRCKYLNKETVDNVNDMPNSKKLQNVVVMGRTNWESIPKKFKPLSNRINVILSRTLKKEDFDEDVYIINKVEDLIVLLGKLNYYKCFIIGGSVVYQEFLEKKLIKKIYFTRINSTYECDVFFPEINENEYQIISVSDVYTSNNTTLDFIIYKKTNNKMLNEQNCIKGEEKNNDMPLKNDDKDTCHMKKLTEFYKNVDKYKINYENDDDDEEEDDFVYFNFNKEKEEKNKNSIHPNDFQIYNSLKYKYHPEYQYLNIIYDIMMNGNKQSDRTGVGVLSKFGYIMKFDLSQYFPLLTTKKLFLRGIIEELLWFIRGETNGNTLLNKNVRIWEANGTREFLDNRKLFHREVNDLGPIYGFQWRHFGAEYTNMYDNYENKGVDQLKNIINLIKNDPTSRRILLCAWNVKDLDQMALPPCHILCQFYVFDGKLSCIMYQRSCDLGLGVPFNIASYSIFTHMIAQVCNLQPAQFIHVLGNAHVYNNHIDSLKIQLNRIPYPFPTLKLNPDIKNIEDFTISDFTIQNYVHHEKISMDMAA

[3] = biological target: Bifunctional dihydrofolate reductase-thymidylate synthase (Plasmodium falciparum K1, UniProt P13922, C59R/N51I/S108N); assay: Binding affinity towards mutant dihydrofolate reductase (N51I+C59R+S108N DHFR) of Plasmodium falciparum
Chain of Bifunctional dihydrofolate reductase-thymidylate synthase (Plasmodium falciparum K1, UniProt P13922, C59R/N51I/S108N) (P13922 whole entry, looked up, stated change not applied): as the sequence (P13922 whole entry) above

[4] = system: Bifunctional dihydrofolate reductase-thymidylate synthase (Plasmodium falciparum K1), P13922 [UNDEFINED MUTATION]; assay: Ratio of binding affinity for mutant (A16V+S108T) to that of wild type dihydrofolate reductase; how it was run: as §1
[5] = biological target: Bifunctional dihydrofolate reductase-thymidylate synthase (Plasmodium falciparum K1, UniProt P13922, C59R/I164L/N51I/S108N); assay: Binding affinity towards mutant dihydrofolate reductase (N51I+C59R+S108N+I164L DHFR) of Plasmodium falciparum
Chain of Bifunctional dihydrofolate reductase-thymidylate synthase (Plasmodium falciparum K1, UniProt P13922, C59R/I164L/N51I/S108N) (P13922 whole entry, looked up, stated change not applied): as the sequence (P13922 whole entry) above

[6] = biological target: Bifunctional dihydrofolate reductase-thymidylate synthase (Plasmodium falciparum K1, UniProt P13922, C59R/I164L/S108N); assay: Binding affinity towards mutant dihydrofolate reductase (C59R+S108N+I164L DHFR) of Plasmodium falciparum
Chain of Bifunctional dihydrofolate reductase-thymidylate synthase (Plasmodium falciparum K1, UniProt P13922, C59R/I164L/S108N) (P13922 whole entry, looked up, stated change not applied): as the sequence (P13922 whole entry) above

[7] = biological target: Bifunctional dihydrofolate reductase-thymidylate synthase (Plasmodium falciparum K1) (UniProt P13922); assay: Ratio of binding affinity for mutant (N51I+C59R+S108N) to that of wild type dihydrofolate reductase; how it was run: as §1
Chain of Bifunctional dihydrofolate reductase-thymidylate synthase (Plasmodium falciparum K1) (P13922 whole entry, looked up): as the sequence (P13922 whole entry) above

[8] = system: Bifunctional dihydrofolate reductase-thymidylate synthase (Plasmodium falciparum K1), P13922 [UNDEFINED MUTATION]; assay: Ratio of binding affinity for mutant (N51I+C59R+S108N+I164L) to that of wild type dihydrofolate reductase; how it was run: as §1
KB [9] = assay: In vitro cytotoxicity against Plasmodium falciparum infected KB cell line; format: functional, cell-based; settings: Homo sapiens
How it was run: (§2)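 Cytotoxicity (IC50, μM) run against three mammalian lines: Vero (African green monkey kidney fibroblasts), KB (human epidermoid carcinoma) and BC (human breast cancer). Testing followed the Skehan et al. protocol.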

BC [10] = assay: Relative antiplasmodial activity to cytotoxicity in Plasmodium falciparum Csl-2 infected BC cells; format: functional
BC [11] = assay: Relative antiplasmodial activity to cytotoxicity in Plasmodium falciparum TM4/8.2 infected BC cells; format: functional
Vero [12] = assay: Relative antiplasmodial activity to cytotoxicity in Plasmodium falciparum Csl-2 infected Vero cells; format: functional
Vero [13] = assay: Relative antiplasmodial activity to cytotoxicity in Plasmodium falciparum TM4/8.2 infected Vero cells; format: functional
Vero [14] = assay: Relative antiplasmodial activity to cytotoxicity in Plasmodium falciparum V1/S infected Vero cells; format: functional
[15] = biological target: Bifunctional dihydrofolate reductase-thymidylate synthase (Plasmodium falciparum K1, UniProt P13922, A16V/S108T); assay: Binding affinity towards mutant dihydrofolate reductase (A16V+S108T DHFR) of Plasmodium falciparum.
Chain of Bifunctional dihydrofolate reductase-thymidylate synthase (Plasmodium falciparum K1, UniProt P13922, A16V/S108T) (P13922 whole entry, looked up, stated change not applied): as the sequence (P13922 whole entry) above

KB [16] = assay: Relative antiplasmodial activity to cytotoxicity in Plasmodium falciparum V1/S infected KB cells; format: functional
KB [17] = assay: Relative antiplasmodial activity to cytotoxicity in Plasmodium falciparum TM4/8.2 infected KB cells; format: functional
Vero [18] = assay: In vitro cytotoxicity against Plasmodium falciparum infected vero cell line.; format: functional, cell-based; settings: Chlorocebus sabaeus; how it was run: as §2
BC [19] = assay: In vitro cytotoxicity against BC cell line.; settings: Homo sapiens
KB [20] = assay: Relative antiplasmodial activity to cytotoxicity in Plasmodium falciparum Csl-2 infected KB cells; format: functional

Chain of Bifunctional dihydrofolate reductase-thymidylate synthase (Plasmodium falciparum K1), P13922 [UNDEFINED MUTATION] (P13922 whole entry, looked up, stated change not applied): as the sequence (P13922 whole entry) above

| Compound | Ratio [1] | Ki [2] [nM] | Ki [3] [nM] | Ratio [4] | Ki [5] [nM] | Ki [6] [nM] | Ratio [7] | Ratio [8] | IC50 (KB [9]) [nM] | Safety ratio (BC [10]) | Safety ratio (BC [11]) | Safety ratio (Vero [12]) | Safety ratio (Vero [13]) | Safety ratio (Vero [14]) | Ki [15] [nM] | Safety ratio (KB [16]) | Safety ratio (KB [17]) | IC50 (Vero [18]) [nM] | IC50 (BC [19]) [nM] | Safety ratio (KB [20]) |
| --- | --- | --- | --- | --- | --- | --- | --- | --- | --- | --- | --- | --- | --- | --- | --- | --- | --- | --- | --- | --- |
| CC1N=C(N)N=C(N)N1c1ccc(Cl)cc1 (stereo unspecified) | 386 | 4.1 | 134 | 31 | 2430 | 1580 | 32.7 | 592 |  |  |  |  |  |  |  |  |  |  |  |  |
| NC1=NC(c2ccccc2)N(c2cccc(Cl)c2)C(N)=N1 (stereo unspecified) | 18.5 | 11.7 | 111 | 0.9 | 984 | 217 | 9.5 | 84.1 | 87000 | 672 | 300 | 1000 | 446 | 312 | 10.5 | 109 | 155 | 250000 | 168000 | 348 |
| Nc1nc(N)c(-c2cccc(Cl)c2)c(CCOCCCOc2ccccc2)n1 | 3.2 | 0.4 | 0.7 |  | 1.7 | 1.3 | 1.7 | 4.2 | 6400 | 1.7 | 14 | 5.2 | 42.9 | 3.3 |  | 1.4 | 18.3 |  | 4900 | 2.2 |
| COc1ccc(CCCc2nc(N)nc(N)c2-c2cccc(Cl)c2)cc1 | 1.3 | 2.2 | 1.3 |  | 2 | 2.9 | 0.6 | 0.9 |  | 1.1 | 7.3 | 1.1 | 7.3 | 0.6 |  | 3.2 | 36.6 |  | 3000 | 5.6 |
| Nc1nc(N)c(-c2ccccc2)c(CCCc2ccccc2)n1 | 3.8 | 0.5 | 1.1 |  | 4.7 | 1.9 | 2.2 | 9.4 | 150000 | 92.6 | 1191 | >18.5 | >238 | >5.8 |  | 17.4 | 714 |  | 250000 | 55.6 |
| CC1(C)N=C(N)N=C(N)N1c1ccc(Cl)cc1 [CYCLOGUANIL] | 190 | 1.5 | 31.4 | 876 | 420 | 285 | 20.9 | 280 | 41000 | >1.3 | >1250 | > 1.3 | >1250 |  |  | <0.4 | 1025 | > 50000 | > 50000 | 1.1 |
| CCCCCCc1nc(N)nc(N)c1-c1ccccc1 |  | 0.3 | 0.4 |  | 1.4 | 0.7 |  |  |  | 89.3 | 4467 | 18.3 | 917 | 8.6 |  | 17.7 | 1883 |  |  | 37.7 |
| Nc1nc(N)c(-c2cccc(Cl)c2)c(CCCc2ccccc2)n1 | 1.8 | 1.2 | 2 |  | 2 | 2.2 | 1.7 | 1.7 | 1600 | 0.4 | 2.4 | 0.6 | 3.1 | 0.4 |  | 0.3 | 2.4 | 2100 | 1600 | 0.4 |
